Columns and labels:
[1] = target: Metabotropic glutamate receptor 1 (Rattus norvegicus, UniProt P23385); experiment: Inhibitory concentration against rat metabotropic glutamate receptor 1
How it was run: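 Rat mGlu1a stably expressed in CHO-dhfr- cells grown in DMEM/GlutaMAX1 with 10% heat-inactivated dialyzed fetal calf serum, 0.4 mM L-proline and antibiotics. Inhibition of receptor activation was measured as intracellular Ca2+ rise on a fluorometric imaging plate reader. IC50 is the mean of two or three independent experiments.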

[2] = target: Metabotropic glutamate receptor 1 (Homo sapiens, UniProt Q13255); experiment: Inhibitory concentration against human metabotropic glutamate receptor
How it was run: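 Human mGlu1a receptor stably expressed in L929sA cells grown in GlutaMAX1 medium with 10% heat-inactivated dialyzed fetal calf serum, streptomycin and penicillin. Antagonism of receptor activation was read as intracellular Ca2+ response on a fluorometric imaging plate reader. IC50 is the mean of two or three independent experiments.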

[3] = Total plasma clearance in rat after the single intravenous administration at 2.5 mg/kg; assay type: ADME, organism-based; parameters: dose 2.5 mg/kg, route intravenous
How it was run: (§1)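 Rats received a single intravenous 2.5 mg/kg dose. Plasma kinetics were followed to derive elimination half-life and total plasma clearance.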

[4] = Half life in rat after the single intravenous administration at 2.5 mg/kg; assay type: ADME, organism-based; parameters: dose 2.5 mg/kg, route intravenous; details: in vivo; how it was run: as §1

Chain of Metabotropic glutamate receptor 1 (Rattus norvegicus, UniProt P23385) (P23385 whole entry): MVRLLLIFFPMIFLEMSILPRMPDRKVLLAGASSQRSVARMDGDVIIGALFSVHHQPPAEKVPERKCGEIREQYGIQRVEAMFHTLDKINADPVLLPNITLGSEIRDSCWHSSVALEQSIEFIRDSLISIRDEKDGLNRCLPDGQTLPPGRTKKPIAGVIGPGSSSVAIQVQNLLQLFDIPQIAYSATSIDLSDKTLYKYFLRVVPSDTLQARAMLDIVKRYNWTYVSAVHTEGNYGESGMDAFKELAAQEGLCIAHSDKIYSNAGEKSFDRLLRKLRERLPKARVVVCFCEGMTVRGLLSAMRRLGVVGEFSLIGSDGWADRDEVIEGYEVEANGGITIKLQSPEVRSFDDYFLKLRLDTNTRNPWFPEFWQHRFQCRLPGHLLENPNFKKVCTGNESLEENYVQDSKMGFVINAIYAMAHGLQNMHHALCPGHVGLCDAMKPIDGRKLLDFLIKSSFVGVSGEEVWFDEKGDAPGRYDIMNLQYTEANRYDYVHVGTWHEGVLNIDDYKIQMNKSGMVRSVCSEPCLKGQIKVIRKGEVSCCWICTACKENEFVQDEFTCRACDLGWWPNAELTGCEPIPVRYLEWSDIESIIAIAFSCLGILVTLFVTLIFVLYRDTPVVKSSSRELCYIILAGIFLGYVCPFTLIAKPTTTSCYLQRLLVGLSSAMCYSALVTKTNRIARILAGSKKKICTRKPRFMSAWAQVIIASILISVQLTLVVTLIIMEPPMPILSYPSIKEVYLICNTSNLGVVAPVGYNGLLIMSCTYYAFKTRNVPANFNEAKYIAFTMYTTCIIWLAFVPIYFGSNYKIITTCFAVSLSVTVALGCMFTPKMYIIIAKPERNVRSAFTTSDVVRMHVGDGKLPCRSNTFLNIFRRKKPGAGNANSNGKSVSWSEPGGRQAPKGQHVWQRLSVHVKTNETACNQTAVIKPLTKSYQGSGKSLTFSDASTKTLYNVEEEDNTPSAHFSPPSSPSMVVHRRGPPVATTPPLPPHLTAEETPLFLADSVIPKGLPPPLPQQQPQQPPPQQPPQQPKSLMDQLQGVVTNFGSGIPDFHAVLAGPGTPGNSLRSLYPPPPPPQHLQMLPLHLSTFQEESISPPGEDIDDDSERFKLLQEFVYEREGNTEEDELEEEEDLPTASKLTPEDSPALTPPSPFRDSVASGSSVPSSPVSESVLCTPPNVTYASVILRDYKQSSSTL
Chain of Metabotropic glutamate receptor 1 (Homo sapiens, UniProt Q13255) (Q13255 whole entry): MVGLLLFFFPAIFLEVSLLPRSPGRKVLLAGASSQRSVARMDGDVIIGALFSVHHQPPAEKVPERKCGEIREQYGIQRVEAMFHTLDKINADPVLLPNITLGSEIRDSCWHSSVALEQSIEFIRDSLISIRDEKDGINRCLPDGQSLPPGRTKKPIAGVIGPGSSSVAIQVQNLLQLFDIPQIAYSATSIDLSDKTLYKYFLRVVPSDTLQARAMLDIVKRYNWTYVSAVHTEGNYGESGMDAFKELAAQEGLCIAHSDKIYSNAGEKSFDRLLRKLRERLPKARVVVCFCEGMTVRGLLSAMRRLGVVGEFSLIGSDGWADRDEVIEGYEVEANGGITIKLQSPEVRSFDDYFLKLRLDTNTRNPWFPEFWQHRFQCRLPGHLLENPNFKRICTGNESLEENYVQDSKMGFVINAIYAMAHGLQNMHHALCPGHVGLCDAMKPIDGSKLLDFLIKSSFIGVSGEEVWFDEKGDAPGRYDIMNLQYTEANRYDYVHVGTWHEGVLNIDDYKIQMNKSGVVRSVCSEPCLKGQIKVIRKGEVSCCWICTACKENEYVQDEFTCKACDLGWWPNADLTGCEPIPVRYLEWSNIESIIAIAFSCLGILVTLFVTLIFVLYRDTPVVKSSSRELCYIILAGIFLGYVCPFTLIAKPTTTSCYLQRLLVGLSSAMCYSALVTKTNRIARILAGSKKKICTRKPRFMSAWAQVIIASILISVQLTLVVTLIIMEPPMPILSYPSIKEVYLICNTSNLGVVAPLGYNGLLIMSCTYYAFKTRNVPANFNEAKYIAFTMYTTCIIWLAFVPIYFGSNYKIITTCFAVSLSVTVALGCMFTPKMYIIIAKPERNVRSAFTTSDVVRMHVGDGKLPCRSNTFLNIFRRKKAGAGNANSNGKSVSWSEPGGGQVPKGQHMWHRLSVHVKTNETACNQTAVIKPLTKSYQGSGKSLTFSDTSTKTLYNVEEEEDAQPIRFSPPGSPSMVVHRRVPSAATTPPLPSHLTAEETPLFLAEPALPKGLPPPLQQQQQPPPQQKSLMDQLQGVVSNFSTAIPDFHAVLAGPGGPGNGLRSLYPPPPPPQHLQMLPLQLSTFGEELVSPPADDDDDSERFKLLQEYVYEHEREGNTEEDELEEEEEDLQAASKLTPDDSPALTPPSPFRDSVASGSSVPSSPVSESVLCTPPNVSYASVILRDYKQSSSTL

Row | SMILES | IC50 [1] [nM] | IC50 [2] [nM] | clearance [3] [mL/min/kg] | half-life [4] [min]
1 | CCc1cc2cc(C(=O)C3CCC(OC)CC3)ccc2nc1CC (stereo in doubt; cis) | – | 8 | – | –
2 | CCc1cc2cc(C(=O)Cc3ccc(OC)c(OC)c3)ccc2nc1C | > 10000 | – | – | –
3 | CO[C@H]1CC[C@@H](C(=O)c2ccc3nc4c(cc3c2)CCC4)CC1 | – | 0.56 | – | –
4 | CCc1cc2cc(C(=O)C3CCC(O)CC3)ccc2nc1C (configuration not stated) | – | 80 | – | –
5 | CCc1cc2cc(C(=O)C3CCC(OC)CC3)ccc2nc1-c1nccs1 (configuration not stated) | > 10000 | – | – | –
6 | CO[C@H]1CC[C@@H](C(=O)c2ccc3nc4c(cc3c2)CCCN4C)CC1 | – | 29 | – | –
7 | CCc1cc2cc(C(=O)[C@H]3CC[C@@H](OC)CC3)ccc2nc1F | – | 9 | – | –
8 | O=C(Cc1ccccc1)c1ccc2cc3c(nc2c1)OCCC3 | 8300 | – | – | –
9 | CCCc1ccc2cc(C(=O)[C@H]3CC[C@@H](OC)CC3)ccc2n1 | – | 3 | – | –
10 | CCc1cc2cc(C(=O)Cc3ccc(N(C)C)cc3)ccc2nc1C | 645 | – | – | –
11 | CCc1cc2cc(C(=O)C3CCC(OC)CC3)ccc2nc1-c1cccs1 (configuration not stated) | 3310 | – | – | –

Further lines, results first:

Row | IC50 [1] [nM] | IC50 [2] [nM] | clearance [3] [mL/min/kg] | half-life [4] [min] | SMILES
12 | 80 | 18 | – | – | CO[C@H]1CC[C@@H](C(=O)c2ccc3nc4c(cc3c2)CCCCC4)CC1
13 | 435 | – | – | – | CCc1cc2cc(C(=O)Cc3cccc(OC)c3)ccc2nc1C
14 | 10 | 51 | – | – | CCc1cc2cc(C(=O)Cc3ccccc3)ccc2nc1C
15 | 2 | 2 | – | – | CO[C@H]1CC[C@@H](C(=O)c2ccc3nc4c(cc3c2)CCS4)CC1
16 | 3 | 0.55 | 91.7 | 19.2 | CO[C@H]1CC[C@@H](C(=O)c2ccc3nc4c(cc3c2)CCCO4)CC1 (stereo in doubt; form 1)
17 | 125 | 16 | – | – | C[C@H]1CC[C@@H](C(=O)c2ccc3nc4c(cc3c2)CCCCC4)CC1
18 | 45 | 450 | – | – | CCc1cc2cc(C(=O)[C@H]3CC[C@@H](OC)CC3)ccc2n2nnnc12
19 | 6 | 14 | – | – | O=C(Cc1ccccc1)c1ccc2nc3c(cc2c1)CCCO3
20 | 85 | 160 | – | – | O=C(CCc1ccccc1)c1ccc2nc3c(cc2c1)CCCO3
21 | 7 | 74 | – | – | O=C(Cc1ccsc1)c1ccc2nc3c(cc2c1)CCCO3
22 | 230 | > 10000 | – | – | CCc1cc2cc(C(=O)CCc3ccccc3)ccc2nc1C
23 | 126 | – | – | – | CCc1cc2cc(C(=O)C34CC5CC(CC(C5)C3)C4)ccc2nc1C
24 | 45 | 106 | – | – | CO[C@H]1CC[C@@H](C(=O)c2ccc3nc4c(cc3c2)CCCO4)CC1 (stereo in doubt; form 2)
